The source made the active and inactive calls. The calls are words filed in the database; no cut-off is given here.
What was measured:
Saccharomyces cerevisiae [1] = test: Antifungal activity against Saccharomyces cerevisiae BY4741 harboring RBS1 YDL189W mutant gene by spectrophotometry; type: functional
Method in brief: (§1)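 Haploid MATa BY4741 KanMX4 deletion strains pinned from frozen stocks into YPD + G418 (150 mg/liter), grown 3 days at 28°C to confluence, then pin-replicated into SC liquid with no drug or sordarin derivative GM193663 (2 ng/ml sensitivity; 62.5 ng/ml resistance). 28°C, OD595 read every 24 h for 5 days; growth scored relative to wild type on same plate and to untreated mutant.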

Saccharomyces cerevisiae [2] = test: Antifungal activity against Saccharomyces cerevisiae BY4741 harboring MIP1 YOR330C mutant gene by spectrophotometry; type: functional
Method in brief: (§2)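 Screen of BY4741 KanMX4 deletion strains pre-grown 3 days at 28°C in YPD with G418 (150 mg/liter), then pinned into liquid SC containing GM193663. The sensitivity screen used 2 ng/ml; the resistance screen used 62.5 ng/ml, with validation at 62.5, 125 and 500 ng/ml. OD595 was read every 24 h over 5 days at 28°C. Growth was scored relative to wild type and to drug-free controls. Retests were at least in duplicate.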

Saccharomyces cerevisiae [3] = test: Antifungal activity against Saccharomyces cerevisiae BY4741 harboring ARN2 YHL047C mutant gene by spectrophotometry; type: functional; method in brief: as §2
Saccharomyces cerevisiae [4] = test: Antifungal activity against Saccharomyces cerevisiae BY4741 harboring BEM2 YER155C mutant gene by spectrophotometry; type: functional; method in brief: as §2
Saccharomyces cerevisiae [5] = test: Antifungal activity against Saccharomyces cerevisiae BY4741 harboring CUE1 YMR264W mutant gene by spectrophotometry; type: functional; method in brief: as §2
Saccharomyces cerevisiae [6] = test: Antifungal activity against Saccharomyces cerevisiae BY4741 harboring EAF3 YPR023C mutant gene by spectrophotometry; type: functional; method in brief: as §2
Saccharomyces cerevisiae [7] = test: Antifungal activity against Saccharomyces cerevisiae BY4741 harboring RPL16B YNL069C mutant gene by spectrophotometry; type: functional; method in brief: as §1
Saccharomyces cerevisiae [8] = test: Antifungal activity against Saccharomyces cerevisiae BY4741 harboring RPL12B YDR418W mutant gene by spectrophotometry; type: functional; method in brief: as §1
Saccharomyces cerevisiae [9] = test: Antifungal activity against Saccharomyces cerevisiae BY4741 harboring YBL100C mutation assessed as reduction in fungal growth at 2 ng/ml by spectrophotometry; type: functional, organism-based
Method in brief: (§3)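 Deletion strains (BY4741 background) pre-grown 3 days at 28°C in YPD + G418 (150 mg/liter), then pin-replicated into SC liquid containing 2 ng/ml GM193663 or no drug. 28°C, OD595 every 24 h over 5 days; growth scored against wild type on same plate and against drug-free mutant control; hits retested at least in duplicate at 2 ng/ml.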

Saccharomyces cerevisiae [10] = test: Antifungal activity against Saccharomyces cerevisiae BY4741 harboring ATP12 YJL180C mutant gene assessed as reduction in fungal growth at 2 ng/ml by spectrophotometry; type: functional, organism-based
Method in brief: (§4)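 Haploid BY4741 KanMX4 deletion strains pre-grown in YPD with G418 (150 mg/liter) for 3 days at 28°C. They were then pin-replicated into liquid SC with sordarin derivative GM193663 at 2 ng/ml, or without drug. Plates were incubated at 28°C and OD595 read every 24 h for 5 days. Growth was scored against wild type on the same plate and against the drug-free mutant. Hits were retested at least in duplicate.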

Saccharomyces cerevisiae [11] = test: Antifungal activity against Saccharomyces cerevisiae BY4741 harboring SSQ1 YLR369W mutant gene assessed as reduction in fungal growth at 2 ng/ml by spectrophotometry; type: functional, organism-based; method in brief: as §3
Saccharomyces cerevisiae [12] = test: Antifungal activity against Saccharomyces cerevisiae BY4741 harboring AFG3 YER017C mutant gene assessed as reduction in fungal growth at 2 ng/ml by spectrophotometry; type: functional, organism-based; method in brief: as §4
Saccharomyces cerevisiae [13] = test: Antifungal activity against Saccharomyces cerevisiae BY4741 harboring HEM14 YER014W mutant gene assessed as reduction in fungal growth at 2 ng/ml by spectrophotometry; type: functional, organism-based; method in brief: as §4
Saccharomyces cerevisiae [14] = test: Antifungal activity against Saccharomyces cerevisiae BY4741 harboring deletion mutation in dph2 gene at 300 to 500 ng/ml after 24 hrs by liquid growth assay; type: functional
Saccharomyces cerevisiae [15] = test: Antifungal activity against Saccharomyces cerevisiae BY4741 harboring YER184C mutation in unknown gene by spectrophotometry; type: functional
Method in brief: (§5)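 Deletion strains from the nonessential haploid MATa BY4741 collection (KanMX4 replacement) were grown in YPD with G418 at 28°C for 3 days, then pinned into liquid SC with or without sordarin derivative GM193663 (2 ng/ml for sensitivity, 62.5 ng/ml for resistance). Cultures were kept at 28°C and read at OD595 every 24 h for 5 days. Growth was scored against wild type on the same plate and against the drug-free control. Hits were retested at least in duplicate.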

Saccharomyces cerevisiae [16] = test: Antifungal activity against Saccharomyces cerevisiae BY4741 harboring DLT1 YMR126C mutant gene by spectrophotometry; type: functional; method in brief: as §2
Saccharomyces cerevisiae [17] = test: Antifungal activity against Saccharomyces cerevisiae BY4741 harboring YSC83 YHR017W mutant gene by spectrophotometry; type: functional; method in brief: as §5
Saccharomyces cerevisiae [18] = test: Antifungal activity against Saccharomyces cerevisiae BY4741 harboring YCL042W mutation by spectrophotometry; type: functional; method in brief: as §1

Compound: CO[C@H]1[C@@H](O)[C@H](O)[C@H](OC[C@@]23C[C@@H]4[C@H](C)CC[C@H]4[C@@]4(C=O)CC2C=C(C(C)C)[C@@]34C(=O)O)O[C@@H]1C [SORDARIN]
- MIC (Saccharomyces cerevisiae [1]): > 0.5 µg/mL
- MIC (Saccharomyces cerevisiae [2]): > 0.5 µg/mL
- MIC (Saccharomyces cerevisiae [3]): > 0.5 µg/mL
- MIC (Saccharomyces cerevisiae [4]): > 0.5 µg/mL
- MIC (Saccharomyces cerevisiae [5]): > 0.0625 µg/mL
- MIC (Saccharomyces cerevisiae [6]): > 0.5 µg/mL
- MIC (Saccharomyces cerevisiae [7]): > 0.125 µg/mL
- MIC (Saccharomyces cerevisiae [8]): > 0.5 µg/mL
- Activity (Saccharomyces cerevisiae [9]): Active
- Activity (Saccharomyces cerevisiae [10]): Active
- Activity (Saccharomyces cerevisiae [11]): Active
- Activity (Saccharomyces cerevisiae [12]): Active
- Activity (Saccharomyces cerevisiae [13]): Active
- Activity (Saccharomyces cerevisiae [14]): 50%
- MIC (Saccharomyces cerevisiae [15]): > 0.125 µg/mL
- MIC (Saccharomyces cerevisiae [16]): > 0.125 µg/mL
- MIC (Saccharomyces cerevisiae [17]): > 0.5 µg/mL
- MIC (Saccharomyces cerevisiae [18]): > 0.125 µg/mL

Reference: ChEMBL document CHEMBL1275408, “A chemical genomic screen in Saccharomyces cerevisiae reveals a role for diphthamidation of translation elongation factor 2 in inhibition of protein synthesis by sordarin” (2008)
